High-throughput results deposited in PubChem BioAssay by several laboratories.
NSD2 HMT inh: blocks human histone methyltransferase NSD2; O96028; NSD2 peptide methylation, AlphaScreen, 120 min; inhibition, % at 12.5 µM; hit rate 0.54% among 310,000; AID 743445; in the data active = inhibition above about 50%
Casp6 inh: caspase-6 (human) enzyme inhibition; P55212; purified caspase-6, Z-VEID-R110 cleavage fluorescence; inhibition, % at 12.5 µM; hit rate 0.53% among 350,000; AID 686996;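 active = mean inhibition across replicates at least about 35%, with every replicate also reaching that limit, limit read from the data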
TDP2 absorb: TDP2 (human) inhibition, absorbance primary screen; O95551; recombinant TDP2, T5PNP hydrolysis, p-nitrophenol absorbance 415 nm; inhibition, % at 12.8 µM; hit rate 0.34% among 370,000; AID 720702;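 active = inhibition above the mean of all tested compounds plus 3 SD, set per campaign, cut at about 25% in these data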
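Read-out basis: percent inhibition. System: recombinant human TDP2. Buffer or medium: Mg2+-containing Tris-HCl buffer, pH 7.5. Repeats: single replicate. Timing: reaction 2 h, 37 °C. Benchmarks: high control without enzyme, low control DMSO plus TDP2. Probe or stimulus: 5 mM T5PNP. Doses: 12.8 µM only. Measured by: epi absorbance of p-nitrophenol freed from T5PNP by hydrolysis.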
MBD2 inh: MBD2-methylated oligo binding inhibition. Q9UBB5. TR-FRET, MBD2 binding to methylated oligonucleotide. inhibition, % at 4.4 µM. hit rate 0.31% among 370,000; in the data active = inhibition above about 13%
LEDGF integ inh: blocks HIV-1 LEDGF/p75-dependent DNA integration; TR-FRET IN-LEDGF/p75 DNA integration, Eu/Cy5; inhibition, % at 3.7 µM; hit rate 0.64% among 370,000;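 active = inhibition above the screen-wide mean plus 3 SD, cut at about 13% in these data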;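 note: signal is the Cy5 over europium emission ratio at 671 and 618 nm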
UHRF1 MBD2 ctr: blocks human UHRF1 binding to methylated DNA | AID 687016 | UHRF1 binding to methylated oligo, TR-FRET | inhibition, % at 4.4 µM | hit rate 0.75% among 370,000; in the data active = inhibition above about 21%;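 note: UHRF1 SRA domain binding a hemimethylated CpG hairpin DNA probe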
Target sequence (Q96T88 whole entry, looked up, the tested form may be a part): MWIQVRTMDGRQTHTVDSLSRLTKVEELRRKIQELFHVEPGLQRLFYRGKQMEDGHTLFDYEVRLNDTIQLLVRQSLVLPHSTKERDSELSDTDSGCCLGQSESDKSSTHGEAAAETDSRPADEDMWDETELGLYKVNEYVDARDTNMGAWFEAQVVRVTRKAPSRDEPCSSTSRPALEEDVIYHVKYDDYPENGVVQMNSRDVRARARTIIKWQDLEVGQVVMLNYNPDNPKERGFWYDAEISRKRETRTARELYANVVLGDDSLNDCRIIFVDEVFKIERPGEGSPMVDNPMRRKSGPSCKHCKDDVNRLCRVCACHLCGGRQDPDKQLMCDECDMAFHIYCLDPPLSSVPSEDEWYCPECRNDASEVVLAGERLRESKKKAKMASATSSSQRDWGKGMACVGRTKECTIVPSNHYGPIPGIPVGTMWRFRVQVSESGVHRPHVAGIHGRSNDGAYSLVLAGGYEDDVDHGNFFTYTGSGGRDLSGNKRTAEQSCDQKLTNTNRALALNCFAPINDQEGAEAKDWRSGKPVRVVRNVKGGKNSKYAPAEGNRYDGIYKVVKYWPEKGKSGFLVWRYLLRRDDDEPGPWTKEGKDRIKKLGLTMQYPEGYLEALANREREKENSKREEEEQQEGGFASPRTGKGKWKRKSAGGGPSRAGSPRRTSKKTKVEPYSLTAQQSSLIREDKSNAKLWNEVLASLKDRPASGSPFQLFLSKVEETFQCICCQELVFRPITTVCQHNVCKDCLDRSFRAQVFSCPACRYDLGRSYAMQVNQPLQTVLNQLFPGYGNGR
Numbers stand for hits; n = inactive; x = no result shown. An excerpt weighted towards active compounds, which were near 1.8% of everything screened.

SMILES	NSD2 HMT inh	Casp6 inh	TDP2 absorb	MBD2 inh	LEDGF integ inh	UHRF1 MBD2 ctr
C[C@H](CO)N1C[C@H](C)[C@@H](CN(C)S(=O)(=O)c2ccc(F)cc2)Oc2ccc(NS(C)(=O)=O)cc2CC1=O	x	44	x	x	x	x
COCC(=O)Nc1ccc2c(c1)C(=O)N(C)[C@H]1CC[C@@H](CC(=O)NCc3ccccc3F)O[C@H]1CO2	x	n	x	x	x	x
CC(=O)Nc1ccc(NC(=O)C(C)OC(=O)CNS(=O)(=O)c2cccc(Cl)c2)cc1 (stereo not drawn)	n	n	n	n	n	52
COc1cccc(C#Cc2ccc3c(c2)O[C@H](CN(C)S(=O)(=O)c2ccccc2F)[C@H](C)CN([C@H](C)CO)S3(=O)=O)c1	x	n	n	n	n	21
Cc1ccc(NC(=O)C2CCN(S(=O)(=O)c3ccc4c(c3)OCCCO4)CC2)nc1	n	n	n	n	n	34
Clc1ccc2c(SCC3CO3)c3ccccc3nc2c1 (stereo not drawn)	n	n	n	n	n	72
O=C(CCC(=O)Nc1ccc(F)cc1)N/N=C/c1ccc(O)cc1O	n	n	n	n	n	24
CC(C)CC(=O)NCCCCc1ccccc1	n	n	n	n	n	21
[N-]=[N+]=NCc1ccccc1C[C@]1(C(=O)N2CCCCC2)N=C(c2ccc(OCCCO)cc2)O[C@H]1c1ccccc1	x	n	x	x	x	x
Cc1ccc(NC(=S)Nc2cccc3ccccc23)cc1	n	n	n	n	n	n
O=C(N[C@H]1c2ccccc2C[C@H]1O)C1=C[C@H](c2coc3ccccc3c2=O)C[C@H](OCCCCO)O1	x	n	x	x	x	x
Nc1sccc1C(=O)c1ccc(Cl)cc1	n	n	n	n	n	30
CCOc1cccc(C=NNc2ccc(S(=O)(=O)Nc3ccccc3C(=O)O)cc2[N+](=O)[O-])c1O	n	n	n	n	n	n
C[C@@H]1CN([C@H](C)CO)C(=O)Cc2cc(NC(=O)CCCCCC(=O)Nc3ccccc3N)ccc2O[C@H]1CN(C)Cc1ccc(Oc2ccccc2)cc1	x	n	x	x	x	x
[S-]C(=Nc1ccc(Cl)cc1)N[n+]1ccccc1	n	x	n	n	n	58.0
COc1ccc(C(C)(O)c2nc(-c3ccc4ccccc4c3)cs2)cc1 (stereo not drawn)	n	n	n	n	n	34
COC(=O)C1=C(C)NC(=S)NC1c1ccc(-c2ccccc2C(=O)OC)o1 (stereo not drawn)	n	n	n	n	n	22
CCCC(=O)NC(=S)Nc1sc2c(c1C(N)=O)CCC2	x	n	n	n	n	n
CCc1sc(C(=O)NCCc2ccc(S(N)(=O)=O)cc2)cc1C	n	n	n	n	n	n
CCCCn1c(SCC(=O)c2ccc(O)c(O)c2)nc2ccsc2c1=O	n	x	x	x	x	x
CC(C)NC(=O)N(C)C[C@@H]1Oc2cc(C#C[C@@H](C)O)ccc2S(=O)(=O)N([C@H](C)CO)C[C@H]1C	x	n	x	x	x	x
O=C(O)c1cccc(NS(=O)(=O)c2ccc3nnn(O)c3c2)c1	n	x	n	n	n	n
COc1ccc(-n2c(CN3CCC(C(N)=O)CC3)nc3ccc([N+](=O)[O-])cc3c2=O)c(OC)c1	n	n	n	n	23	n
Cn1c(=O)c2c(ncn2CC(=O)OCC(=O)c2ccc(OC(F)F)cc2OC(F)F)n(C)c1=O	n	55	n	n	n	n
OC[C@H]1[C@@H](c2ccccc2)C2(CN(Cc3nccs3)C2)N1CCC(F)(F)F	x	n	x	x	x	x
SMILES	NSD2 HMT inh	Casp6 inh	TDP2 absorb	MBD2 inh	LEDGF integ inh	UHRF1 MBD2 ctr
O=C1Nc2ccccc2C1(O)c1ccccc1O (stereo not drawn)	n	n	n	n	n	n
COc1ccc(-c2cc3c(=O)n(CC(=O)NCCCN4CCN(Cc5ccccc5)CC4)ncn3n2)cc1	n	40	n	n	n	n
CN(C)S(=O)(=O)c1cccc(NC(=S)Nc2cccc3cnccc23)c1	x	n	28.1	n	n	n
O=C(CCC1CCCC1)NNC(=O)c1cc2ccccc2cc1O	n	n	n	n	n	n
CC1CC(C)CN(S(=O)(=O)N2CCCC(C(=O)NCc3ccccc3Cl)C2)C1 (stereo not drawn)	n	n	n	n	n	22
Cc1ccccc1CN(C)C(=O)COC(=O)CSc1ccc([N+](=O)[O-])cc1	n	71	n	n	n	n
Cn1c(=O)c2[nH]c(Nc3ccccc3)nc2n(C)c1=O	n	x	n	n	n	n
C[C@H](CO)N1C[C@H](C)[C@@H](CN(C)C(=O)Nc2ccccc2)OCCCC[C@H](C)Oc2ccc(NS(=O)(=O)c3cn(C)cn3)cc2C1=O	x	n	x	x	x	x
CCc1ccccc1NC(=O)CCS(=O)(=O)c1ccc(Br)cc1	n	n	n	n	n	n
Cc1ccc(S(=O)(=O)NC2CCCCC2)cc1C(=O)N1CCC(C(N)=O)CC1	n	n	n	n	n	67.2
Cc1cc(C)cc(NC(=O)c2ccc([N+](=O)[O-])o2)c1	n	x	n	n	n	n
CN1N=C(C(C)(C)C)CSC1=Nc1ccccc1	n	37	n	n	n	n
O=C(NC1CCCCC1)N[C@@H]1CC[C@@H](CCNS(=O)(=O)c2ccc(Cl)cc2)O[C@H]1CO	x	n	x	x	x	x
O=C(Nc1ccc(Cl)cc1)N[C@@H]1CC[C@H](CCNC(=O)c2cc(Cl)cc(Cl)c2)O[C@@H]1CO	x	n	x	x	x	x
Cc1ccc(-c2nc3c4ccccc4ccn3c2CC2CCCCC2)cc1	x	n	n	n	n	n
CCC(=O)Nc1ccc(C(=O)NNC(=O)c2cc(OC)c(OC)c(OC)c2)cc1	n	n	n	n	n	n
Cc1noc(C)c1S(=O)(=O)Nc1ccc2c(c1)C(=O)N([C@H](C)CO)C[C@H](C)[C@H](CN(C)S(=O)(=O)c1cn(C)cn1)O2	x	n	x	x	x	x
Cc1ccc(S(=O)(=O)NC2=NCN(CCOC(=O)c3ccc([N+](=O)[O-])cc3)CN2)cc1	n	x	n	n	n	60
CC(C)(Oc1ccc(Cl)cc1)C(=O)Nc1ncccn1	n	x	n	n	n	22
CC(C)NC(=O)N(C)C[C@H]1Oc2cc(C#CCN(C)C)ccc2S(=O)(=O)N([C@H](C)CO)C[C@@H]1C	x	n	x	x	x	x
COCC(=O)N1[C@H](CO)[C@H]2c3ccccc3N(C(=O)C3CC3)C[C@H]21	x	n	x	x	x	x
Clc1ccc(N2CCN(Cc3c[nH]c4ncccc34)CC2)cc1	x	n	n	n	n	22.9
CSc1ccc(/C=C(\C(=O)O)c2ccc(S(=O)(=O)N3CCCC3)s2)cc1	n	45.5	n	n	n	n
COc1cc(C(=O)N2CCN(C(=O)CC(C)C)CC2)cc(OC)c1OC	n	n	n	n	n	31
CSC1SCC2C(=O)N(C)C(C(C)C)C(=O)OCC(NC(=O)c3cnc4ccccc4n3)C(=O)NC(C)C(=O)N(C)C1C(=O)N(C)C(C(C)C)C(=O)OCC(NC(=O)c1cnc3ccccc3n1)C(=O)NC(C)C(=O)N2C (stereo not drawn)	n	n	n	95.1	n	n
